Reference: ChEMBL document CHEMBL4007441, “Novel Design of Heptad Amphiphiles To Enhance Cell Selectivity, Salt Resistance, Antibiofilm Properties and Their Membrane-Disruptive Mechanism” (J Med Chem, 2017)
Active and inactive are the calls of the source. The calls are words filed in the database; no cut-off is given here.

Columns and labels:
[1] = test system: Pseudomonas aeruginosa; experiment: Antibacterial activity against Pseudomonas aeruginosa CICC 10419 after 18 hrs by broth microdilution method; type: functional; conditions: CICC 10419, 18 h
In short: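 Broth microdilution in Mueller-Hinton broth. Exponential-phase bacteria (37 °C, 220 rpm shaking) were diluted to about 1 × 10^6 CFU/mL and mixed 1:1 with two-fold serial peptide dilutions. MIC is the lowest concentration with no visible turbidity after 18 h at 37 °C. Controls were uninoculated MHB and untreated culture. Run at least three times, two replicates each.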

[2] = test system: Pseudomonas aeruginosa; experiment: Antibacterial activity against Pseudomonas aeruginosa 21328 clinical isolate after 18 hrs by broth microdilution method; type: functional; conditions: Pseudomonas aeruginosa, 21328, 18 h
[3] = test system: RAW264.7; experiment: Cytotoxicity in mouse RAW264.7 cells after 24 hrs by MTT assay; type: cell-based; conditions: raw264.7, 24 h
[4] = test system: RAW264.7; experiment: Inhibition of LPS-induced TLR4 negative regulation in mouse RAW264.7 cells at 10 mg/L after 18 hrs by Western blot analysis; type: functional, cell-based
In short: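 Western blot of RAW264.7 lysates after 18 h with LPS at 100 ng/mL, with or without peptide at 10 mg/L. Lysates were run on 8% or 12% SDS-PAGE, transferred to PVDF and blocked in 5% milk/TBST. Primary antibodies were applied at 4 °C overnight, then HRP secondary and ECL detection. β-actin was the loading control.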

[5] = test system: Pseudomonas aeruginosa; experiment: Antibacterial activity against Pseudomonas aeruginosa ATCC 27853 after 18 hrs in presence of NaCl by broth microdilution method; type: functional; conditions: ATCC 27853, 18 h
In short: (§1)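 Broth microdilution MIC against ATCC 27853 in Mueller-Hinton broth with added salt at final concentrations: NaCl 150 mM, KCl 4.5 mM, NH4Cl 6 µM, ZnCl2 8 µM, FeCl3 4 µM. Inoculum about 1 × 10^6 CFU/mL from exponential phase, mixed 1:1 with two-fold peptide dilutions. MIC read as no visible turbidity after 18 h at 37 °C.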

[6] = test system: Pseudomonas aeruginosa; experiment: Antibacterial activity against Pseudomonas aeruginosa ATCC 27853 after 18 hrs in presence of KCl by broth microdilution method; type: functional; conditions: ATCC 27853, 18 h; in short: as §1
[7] = test system: Pseudomonas aeruginosa; experiment: Antibacterial activity against Pseudomonas aeruginosa ATCC 27853 after 18 hrs in presence of NH4Cl by broth microdilution method; type: functional; conditions: ATCC 27853, 18 h; in short: as §1
[8] = test system: Pseudomonas aeruginosa; experiment: Antibacterial activity against Pseudomonas aeruginosa ATCC 27853 after 18 hrs in presence of ZnCl2 by broth microdilution method; type: functional; conditions: ATCC 27853, 18 h; in short: as §1
[9] = test system: Pseudomonas aeruginosa; experiment: Antibacterial activity against Pseudomonas aeruginosa ATCC 27853 after 18 hrs in presence of MgCl2 by broth microdilution method; type: functional; conditions: ATCC 27853, 18 h
In short: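 Broth microdilution MIC in MHB against the reference strain. About 1 × 10^6 CFU/mL exponential-phase inoculum mixed 1:1 with two-fold peptide dilutions in medium containing 1 mM MgCl2 (final). Lowest concentration with no visible turbidity after 18 h at 37 °C.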

[10] = test system: Pseudomonas aeruginosa; experiment: Antibiofilm activity against Pseudomonas aeruginosa ATCC 27853 assessed as reduction in cell density of biofilm at 4 times MIC after 1 hr by SEM analysis; type: functional
In short: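 Biofilm imaging: biofilms grown on sterile coverslips in 12-well wells were treated with peptides at 4 × MIC for 1 h, then fixed overnight in 2.5% glutaraldehyde and viewed by SEM. Untreated control. At least three repeats.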

[11] = test system: Escherichia coli; experiment: microbe, parasite or virus in culture; conditions: ATCC 25922, 18 h
[12] = test system: Lipopolysaccharide (LPS); experiment: Inhibition of BODIPY-TR-cadaverine binding to Pseudomonas aeruginosa 10 LPS by fluorescence spectrophotometric analysis
[13] = test system: Pseudomonas aeruginosa; experiment: Antibacterial activity against Pseudomonas aeruginosa ATCC 27853 assessed as induction of cytoplasmic membrane depolarization after 90 min incubation under dark condition by diSC3-5 dye-based fluorescence analysis; type: functional
In short: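 Exponential-phase cells were washed three times in 5 mM HEPES (pH 7.4). diSC3-5 (0.4 µM final) and KCl (0.1 M final) were added, then the cells were incubated 90 min at 37 °C in the dark. Peptide at a range of concentrations was added and fluorescence followed at ex 622/em 670 nm. Three independent experiments, duplicates each.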

[14] = test system: Pseudomonas aeruginosa; experiment: Antibacterial activity against Pseudomonas aeruginosa ATCC 27853 assessed as induction of membrane distortion at MIC after 1 hr by SEM analysis; type: functional
In short: (§2)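 For SEM, exponential-phase cells were washed in PBS pH 7.4, set to OD600 0.2 and exposed to 1 × MIC for 60 min at 37 °C. They were fixed in 2.5% glutaraldehyde at 4 °C overnight, dehydrated through graded ethanol and tert-butanol, dried, gold-coated and imaged. Untreated control. At least three repeats, duplicates.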

[15] = test system: Pseudomonas aeruginosa; experiment: Antibacterial activity against Pseudomonas aeruginosa ATCC 27853 assessed as induction of membrane damage at MIC after 1 hr by SEM analysis; type: functional; in short: as §2
[16] = test system: Pseudomonas aeruginosa; experiment: Antibacterial activity against Pseudomonas aeruginosa ATCC 27853 assessed as induction of membrane corrugation at MIC after 1 hr by SEM analysis; type: functional; in short: as §2
[17] = test system: Pseudomonas aeruginosa; experiment: Antibacterial activity against Pseudomonas aeruginosa ATCC 27853 assessed as induction of membrane damage at MIC after 1 hr by TEM analysis; type: functional
In short: (§3)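 For TEM, exponential-phase cells were washed in PBS pH 7.4, adjusted to OD600 0.2 and treated at 1 × MIC for 60 min at 37 °C. Fixation was 2.5% glutaraldehyde at 4 °C overnight, then 2% osmium tetroxide for 70 min. Samples went through a graded ethanol series, ethanol/acetone and acetone before imaging. Untreated control.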

[18] = test system: Pseudomonas aeruginosa; experiment: Antibacterial activity against Pseudomonas aeruginosa ATCC 27853 assessed as induction of intracellular content dispersion at MIC after 1 hr by TEM analysis; type: functional, cell-based; in short: as §3
[19] = test system: Pseudomonas aeruginosa; experiment: Antibacterial activity against Pseudomonas aeruginosa ATCC 27853 assessed as induction of membrane integrity disruption at MIC after 15 mins by PI-staining based flow cytometry (reference value: 4.7%)

Substance	MIC [1] [µg/mL]	MIC [2] [µg/mL]	CC10 [3] [µg/mL]	inhibition [4]	MIC [5] [µg/mL]	MIC [6] [µg/mL]	MIC [7] [µg/mL]	MIC [8] [µg/mL]	MIC [9] [µg/mL]	Activity [10]	MIC [11] [µg/mL]	Activity [12]	Activity [13]	Activity [14]	Activity [15]	Activity [16]	Activity [17]	Activity [18]	Activity [19] [%]
H-LRRLRRRWWRRRLRRL-NH2	16	32	128	Active	16	8	8	8	32	Active	16	Dose-dependent effect							
H-LRRLRRRWWWRRRLRRL-NH2	8	4	256	Active	8	4	4	8	16	Active	4	Dose-dependent effect	Dose-dependent effect	Active	Active	Active	Active	Active	99.5
